Measurements from ChEMBL document CHEMBL4261550, “Triazolopyrimidines identified as reversible myeloperoxidase inhibitors” (Medchemcomm, 2017).
The source made the active and inactive calls. The rule behind the calls is not given here.

Key:
[1] = target: T1, Myeloperoxidase (Homo sapiens) (UniProt P05164); test: Substrate activity at human MPO assessed as reversion of enzyme to resting state at 80 uM in presence of H2O2 by stopped flow assay
T1 sequence (whole entry): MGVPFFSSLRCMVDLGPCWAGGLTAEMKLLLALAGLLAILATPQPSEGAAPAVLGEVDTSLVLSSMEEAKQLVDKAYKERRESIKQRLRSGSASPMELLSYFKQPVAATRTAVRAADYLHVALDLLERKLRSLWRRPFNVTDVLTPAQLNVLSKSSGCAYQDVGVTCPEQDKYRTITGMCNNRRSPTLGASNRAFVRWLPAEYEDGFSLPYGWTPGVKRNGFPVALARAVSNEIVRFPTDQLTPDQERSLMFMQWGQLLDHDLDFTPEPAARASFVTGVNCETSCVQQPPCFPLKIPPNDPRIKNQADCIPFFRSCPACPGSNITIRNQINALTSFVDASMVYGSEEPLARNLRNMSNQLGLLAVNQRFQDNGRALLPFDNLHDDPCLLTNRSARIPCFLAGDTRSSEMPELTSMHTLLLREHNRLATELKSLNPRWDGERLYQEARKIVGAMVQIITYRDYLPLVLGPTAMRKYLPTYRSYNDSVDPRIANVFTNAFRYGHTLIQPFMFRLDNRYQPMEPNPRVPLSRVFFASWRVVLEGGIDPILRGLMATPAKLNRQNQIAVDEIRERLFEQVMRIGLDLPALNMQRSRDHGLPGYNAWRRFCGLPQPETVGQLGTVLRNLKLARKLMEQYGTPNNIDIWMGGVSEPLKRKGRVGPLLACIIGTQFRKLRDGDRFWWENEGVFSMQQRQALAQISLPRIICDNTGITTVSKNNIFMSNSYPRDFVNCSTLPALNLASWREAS
How it was run: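 Stopped-flow at 25 °C: syringe 1 with 2 μM MPO and 5 μM H2O2 in phosphate buffer, syringe 2 with inhibitor and 5 μM H2O2; equal volumes rapidly mixed, spectra acquired in PDA mode to follow several MPO species; representative of numerous replicates.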

[2] = Hypochlorus scavenging activity at 10 uM in presence of sodium hypochlorite after 15 mins by APF dye based fluorescence assay relative to control; assay type: functional
How it was run: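 NaOCl-scavenger counterscreen in 1536-well format: 50 μM NaOCl in place of MPO with APF reagent, compound 10 μM final; fluorescence intensity read after 15 min incubation; ≥20% loss of fluorescence flagged as interference.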

[3] = target: T1, Myeloperoxidase (Homo sapiens); test: Inhibition of human MPO assessed as reduction in enzyme-mediated chlorination by measuring reduction in HOCl formation at 10 uM preincubated for 10 mins followed by H2O2/NaCl addition and measured at 30 secs time interval for 5 mins by APF dye based fluorescence assay relative to control
How it was run: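 HTS APF chlorination, 1536-well: 1.75 nM human MPO with 20 μM H2O2 final, compound 10 μM final, preincubated 10 min; APF reagent added, fluorescence 485/535 nm read every 30 s for 5 min; slope normalized to DMSO (0%) and no-MPO wells (100% inhibition).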

Myeloperoxidase [4] = target: T2, Myeloperoxidase (Homo sapiens, UniProt P05164); test: Inhibition of human MPO peroxidase activity in presence of H2O2 measured at 30 secs time interval for 5 mins by amplex red reagent based fluorescence assay
T2 sequence (P05164 whole entry): T1 sequence (whole entry)

Myeloperoxidase [5] = target: T2, Myeloperoxidase; test: Inhibition of human MPO assessed as reduction in enzyme-mediated chlorination by measuring reduction in HOCl formation in presence of H2O2/NaCl measured at 30 secs time interval for 5 mins by APF dye based fluorescence assay
[6] = Redox activity assessed as conversion of resazurin reagent to resorufin at 10 uM after 30 mins by fluorescence assay relative to control; assay type: physicochemical; details: 0.5 h
How it was run: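 Redox counterscreen: compound 10 μM final incubated with 5 μM resazurin reagent (final) 30 min; fluorescence intensity read; normalized to a reactive styrylpyrimidotriazinedione standard at 10 μM as 100%.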

Myeloperoxidase [7] = target: T2, Myeloperoxidase; test: Inhibition of human MPO assessed as reduction in enzyme-mediated chlorination by measuring reduction in HOCl formation preincubated for 10 mins followed by H2O2/NaCl addition and measured at 30 secs time interval for 5 mins by APF dye based fluorescence assay
[8] = target: T1, Myeloperoxidase (Homo sapiens); test: Ratio of IC50 for human MPO chlorination preincubated for 10 mins to IC50 for human MPO chlorination without preincubation
Myeloperoxidase [9] = target: T2, Myeloperoxidase; test: Inhibition of MPO in human neutrophils assessed as reduction in PMA-stimulated HOCl production incubated for 3 mins and measured for 25 mins by luminol reagent based luminescence assay
How it was run: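 Neutrophils from healthy donors isolated by dextran sedimentation then Ficoll-Paque, resuspended in HBSS; 1.106 cells/mL stimulated with 100 nM PMA; inhibitor 22 μM down to 1 nM (1:3, 10 doses) in 10% ethanol/50% PEG/40% water, 3 min at rt; luminol 100 μM final, read 25 min at 37 °C; rate taken from initial linear region.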

Thyroid peroxidase = target: T3, Thyroid peroxidase (Homo sapiens, UniProt P07202); test: Inhibition of recombinant human C-terminal His6-tagged TPO (15 to 839 residues) expressed in baculovirus infected insect cells assessed as reduction in H2O2-catalyzed 3,5-iodo tyrosine formation using 3-iodotyrosine and potassium iodide preincubated for 10 mins followed by 3,5-iodo tyrosine/potassium iodide/H2O2 addition and measured after 15 mins
T3 sequence (P07202 whole entry): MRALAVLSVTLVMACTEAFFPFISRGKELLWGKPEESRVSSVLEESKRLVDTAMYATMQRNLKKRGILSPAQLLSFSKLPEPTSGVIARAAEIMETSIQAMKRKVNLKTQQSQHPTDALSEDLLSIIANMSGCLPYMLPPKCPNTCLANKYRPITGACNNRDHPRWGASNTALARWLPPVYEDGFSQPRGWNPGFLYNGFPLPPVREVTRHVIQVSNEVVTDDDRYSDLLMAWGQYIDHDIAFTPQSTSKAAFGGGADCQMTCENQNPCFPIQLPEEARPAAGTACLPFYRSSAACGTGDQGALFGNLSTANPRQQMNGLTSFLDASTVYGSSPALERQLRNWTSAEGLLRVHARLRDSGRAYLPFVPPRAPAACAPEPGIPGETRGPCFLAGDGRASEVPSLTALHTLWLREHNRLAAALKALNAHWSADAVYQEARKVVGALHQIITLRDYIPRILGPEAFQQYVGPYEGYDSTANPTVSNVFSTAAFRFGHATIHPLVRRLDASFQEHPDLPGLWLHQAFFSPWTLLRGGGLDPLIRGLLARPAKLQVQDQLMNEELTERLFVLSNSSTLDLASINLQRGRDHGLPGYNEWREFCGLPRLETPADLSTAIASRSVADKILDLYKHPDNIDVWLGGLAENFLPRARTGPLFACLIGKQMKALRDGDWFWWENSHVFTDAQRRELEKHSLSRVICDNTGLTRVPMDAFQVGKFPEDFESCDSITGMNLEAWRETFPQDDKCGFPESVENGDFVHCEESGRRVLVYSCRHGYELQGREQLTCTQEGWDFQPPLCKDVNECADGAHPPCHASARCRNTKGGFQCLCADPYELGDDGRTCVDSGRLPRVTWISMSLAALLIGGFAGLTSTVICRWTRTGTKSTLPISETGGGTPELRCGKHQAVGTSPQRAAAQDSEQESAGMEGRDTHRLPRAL
How it was run: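 TPO residues 15–839 with C-terminal His6, baculovirus/T. ni expressed, purified by Ni affinity, anion exchange and size exclusion; 4.0 nM in 100 mM KPi pH 7.4, 10 min rt preincubation with inhibitor; then 400 μM KI/240 μM 3-iodotyrosine mix and 20 μM H2O2 (added solutions); 3,5-iodotyrosine formation monitored.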

[10] = target: T1, Myeloperoxidase (Homo sapiens); test: Irreversible inhibition of human MPO peroxidase activity at 20 nM preincubated for up to 30 mins followed by H2O2 addition and 2 to 10 times compound dilution measured at 30 secs time interval for 5 mins by amplex red reagent based fluorescence assay
How it was run: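 MPO (20 nM, phosphate buffer) was preincubated with inhibitor and 100 nM H2O2 for 2, 10, 20 and 30 min. Inhibitor was at 5x–10x the Amplex Red IC50 when that IC50 was > 1 μM, or 2–10x the enzyme concentration when it was < 1 μM. Controls were peroxide with 0.2% DMSO, and 4-hydroxybenzoic acid hydrazide. Unbound inhibitor was removed on a G50 spin column. Flow-through was assayed by Amplex Red, and the initial rate gave % activity remaining versus control. Runs were repeated with 100 mM NaCl and 150 μM L-methionine.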

Structure (SMILES)	IC50 (Myeloperoxidase [7])	also measured
N[C@@H](Cc1c[nH]c2ccccc12)C(=O)OCc1ccccc1	200 nM	Activity [1]: Active; Activity [2]: < 20%; inhibition [3]: 30%; IC50 (Myeloperoxidase [4]): > 13000 nM; IC50 (Myeloperoxidase [5]): 110 nM; Activity [6]: Not Active
Nc1nc(OCCc2ccccc2)c2nn[nH]c2n1	630 nM	–
Nc1nc(OCc2ccccc2)c2cn[nH]c2n1	> 13000 nM	–
O=c1[nH]c(=S)n(C[C@H]2CCCO2)c2nc[nH]c12	9 nM	Activity [2]: < 20%; inhibition [3]: 30%; Ratio IC50 [8]: 6; IC50 (Myeloperoxidase [4]): 12 nM; IC50 (Myeloperoxidase [9]): 1000 nM; IC50 (Myeloperoxidase [5]): 56 nM; IC50 (Thyroid peroxidase): 3.9 µM; Activity [6]: Not Active
Nc1nc(OCc2cccc(Cl)c2)c2nn[nH]c2n1	200 nM	–
Nc1nc(OCc2ccc(C(F)(F)F)cc2)c2nn[nH]c2n1	140 nM	–
Nc1nc(OCc2ccccc2F)c2nn[nH]c2n1	78 nM	–
c1ccc(COc2ncnc3[nH]nnc23)cc1	> 13000 nM	–
Nc1nc(OCc2ccccc2Cl)c2nn[nH]c2n1	180 nM	–
Nc1nc(OCc2ccccc2)c2[nH]cnc2n1 [6-O-BENZYLGUANINE]	> 13000 nM	–
Nc1nc(OCc2ccccc2)c2[nH]c(O)nc2n1	> 13000 nM	–
CCNc1nc(OCc2ccccc2)c2nn[nH]c2n1	2900 nM	–
Cc1ccccc1COc1nc(N)nc2[nH]nnc12	470 nM	–
Oc1nc(OCc2ccccc2)c2nn[nH]c2n1	> 13000 nM	–
Cc1ccc(COc2nc(N)nc3[nH]nnc23)cc1	510 nM	–
Nc1nc(Oc2ccccc2)c2nn[nH]c2n1	> 13000 nM	–
NNC(=O)c1ccc(O)cc1	–	inhibition [10]: Active
Nc1nc(OCc2cccc(F)c2)c2nn[nH]c2n1	40 nM	–
Cn1nnc2c(OCc3ccccc3)nc(N)nc21	> 13000 nM	–
COc1cccc(COc2nc(N)nc3[nH]nnc23)c1	490 nM	–
Nc1nc(OCc2ccc(F)cc2)c2nn[nH]c2n1	47 nM	–
Nc1nc(OCc2cccc(OC(F)F)c2)c2nn[nH]c2n1	200 nM	–
